From ChEMBL document CHEMBL1137754, “Inhibitors of potassium channels KV1.3 and IK-1 as immunosuppressants” (Bioorg Med Chem Lett, 2009)
Active and inactive are the calls of the source. The rule behind the calls is not given here.

Key:
[1] = biological target: Intermediate conductance calcium-activated potassium channel protein 4 (Homo sapiens, UniProt O15554); experiment: Inhibition of human cloned IK1 expressed in african green monkey COS7 cells by whole cell patch clamp assay; format: cell-based, COS-7
Sequence of Intermediate conductance calcium-activated potassium channel protein 4 (O15554 whole entry): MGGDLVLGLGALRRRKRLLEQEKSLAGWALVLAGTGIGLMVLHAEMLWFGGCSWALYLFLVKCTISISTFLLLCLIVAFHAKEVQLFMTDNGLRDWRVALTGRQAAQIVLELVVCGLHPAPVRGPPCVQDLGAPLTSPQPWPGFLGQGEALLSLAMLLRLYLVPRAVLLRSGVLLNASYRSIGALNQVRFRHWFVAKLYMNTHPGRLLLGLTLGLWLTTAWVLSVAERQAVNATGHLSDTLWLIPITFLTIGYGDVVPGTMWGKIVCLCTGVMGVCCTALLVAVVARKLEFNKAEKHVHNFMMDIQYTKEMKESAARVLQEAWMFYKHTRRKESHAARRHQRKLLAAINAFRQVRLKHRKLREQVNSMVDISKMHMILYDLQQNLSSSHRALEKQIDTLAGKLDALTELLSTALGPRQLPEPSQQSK

[2] = biological target: T1, Potassium voltage-gated channel subfamily A member 3 (Homo sapiens, UniProt P22001); experiment: Inhibition of cloned Kv1.3 channel expressed in mammalian cells by whole cell patch clamp assay; format: cell-based
T1 sequence (P22001 whole entry): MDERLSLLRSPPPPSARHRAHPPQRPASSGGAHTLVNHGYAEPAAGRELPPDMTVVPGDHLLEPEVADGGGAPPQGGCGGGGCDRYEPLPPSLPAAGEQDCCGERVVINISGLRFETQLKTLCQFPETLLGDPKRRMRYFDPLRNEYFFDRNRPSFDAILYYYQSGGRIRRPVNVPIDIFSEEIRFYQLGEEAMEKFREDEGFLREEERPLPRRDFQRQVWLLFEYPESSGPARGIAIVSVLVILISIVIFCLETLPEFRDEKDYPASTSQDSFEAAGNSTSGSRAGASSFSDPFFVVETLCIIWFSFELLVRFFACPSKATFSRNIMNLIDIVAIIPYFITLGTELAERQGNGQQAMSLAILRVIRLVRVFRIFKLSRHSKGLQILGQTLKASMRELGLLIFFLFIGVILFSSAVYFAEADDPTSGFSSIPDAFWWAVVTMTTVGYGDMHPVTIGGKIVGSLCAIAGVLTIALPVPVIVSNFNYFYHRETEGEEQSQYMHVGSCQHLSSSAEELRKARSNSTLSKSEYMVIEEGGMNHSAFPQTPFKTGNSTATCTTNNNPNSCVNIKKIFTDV
Summary of the method: (§1)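 Whole-cell patch clamp recording, n ≥ 2 individual experiments per compound concentration using different cells. Dose–response curves used four or more concentrations.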

[3] = biological target: T1, Potassium voltage-gated channel subfamily A member 3; experiment: Inhibition of cloned Kv1.3 channel expressed in mammalian cells at 2 uM by whole cell patch clamp assay; format: cell-based; summary of the method: as §1
[4] = biological target: T1, Potassium voltage-gated channel subfamily A member 3; experiment: Inhibition of cloned Kv1.3 channel expressed in mammalian cells at 20 uM by whole cell patch clamp assay
HaCaT [5] = experiment: Inhibition of human HaCaT cell proliferation after 48 hrs; format: functional, cell-based
Summary of the method: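 HaCaT keratinocytes were seeded in KBM/10% FCS and held 24 h at 37 °C. Compounds diluted in KBM/FCS (final 1% DMSO) were added in triplicate and incubated 48 h.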

[6] = biological target: T1, Potassium voltage-gated channel subfamily A member 3; experiment: Inhibition of cloned Kv1.3 channel expressed in mammalian cells at 20 uM by whole cell patch clamp assay; format: cell-based; summary of the method: as §1
[7] = (§2) Cytotoxicity against human HaCaT cells; format: cell-based; conditions: HaCaT cells, read-out: LD50 (the source's name)
Mus musculus = experiment: Antiinflammatory activity against oxazolone-induced delayed type hypersensitivity in mouse assessed as reduction in ear swelling at 1%, topically applied 30 mins post oxazolone challenge; format: functional; parameters: scale not given: the % may be the effect or the level left
Summary of the method: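 Mouse DTH ear-swelling model with oxazolone sensitization and challenge. A single topical dose at 1% in ethanol–DMSO 4:1 was applied 30 min after challenge. The read-out was ear swelling relative to a vehicle-treated group. Protopic (0.1%) served as positive control. Values are means of n = 5 animals per group.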

[8] = Cytotoxicity against human effector memory T cells of PBMC; format: cell-based, T-cell; conditions: effector memory T cells from PBMC, read-out: LD50 (the source's name)
PBMC [9] = experiment: Immunosuppressant activity in human effector memory T cells of PBMC assessed as inhibition of anti-CD3 antibody-induced cell proliferation by ELISA in presence of 5 uM Kv1.3-blocker PAP1; format: functional, cell-based
Summary of the method: (§3)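 T_EM fraction of PBMCs stimulated with anti-CD3 antibody; proliferation dose–response curves for one channel blocker were run against a fixed background of a blocker of the other channel (IK-1 blocker, or 5 µM PAP-1 for Kv1.3). The read-out was EC50.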

[10] = Cytotoxicity against human effector memory T cells of PBMC up to 50 uM; format: cell-based
HaCaT [11] = experiment: as §2; format: cell-based; conditions: hacat
HaCaT [12] = experiment: Cytotoxicity against human HaCaT cells up to 50 uM; format: cell-based
PBMC [13] = experiment: Immunosuppressant activity in human effector memory T cells of PBMC assessed as inhibition of anti-CD3 antibody-induced cell proliferation by ELISA; format: functional, cell-based
PBMC [14] = experiment: Immunosuppressant activity in human effector memory T cells of PBMC assessed as inhibition of anti-CD3 antibody-induced cell proliferation by ELISA in presence of 16.7 uM IK1-blocker 5-(4-Chloro-benzenesulfonyl)-5,6-dihydro-dibenzo[b,d]azepin-7-one; format: functional, cell-based; summary of the method: as §3
PBMC [15] = experiment: Immunosuppressant activity in human effector memory T cells of PBMC assessed as inhibition of anti-CD3 antibody-induced cell proliferation by ELISA in presence of 5 uM IK1-blocker 5-(4-Chloro-benzenesulfonyl)-5,6-dihydro-dibenzo[b,d]azepin-7-one; format: functional, cell-based; summary of the method: as §3
PBMC [16] = experiment: Immunosuppressant activity in human effector memory T cells of PBMC assessed as inhibition of anti-CD3 antibody-induced cell proliferation by ELISA in presence of 5 uM IK1-blocker TRAM34; format: functional, cell-based; summary of the method: as §3
PBMC [17] = experiment: Immunosuppressant activity in human effector memory T cells of PBMC assessed as inhibition of anti-CD3 antibody-induced cell proliferation by ELISA in presence of 5 uM IK1-blocker 5-(Toluene-4-sulfonyl)-5,6-dihydro-dibenzo[b,d]azepin-7-one; format: functional, cell-based; summary of the method: as §3

**Q.** With `Cc1ccc(C(=O)N2CC(=O)c3ccccc3-c3ccccc32)cc1` as the molecule, how does the IC50 [1] read?
**A.** 16 µM

**Q.** And the IC50 [2]?
**A.** 4 µM

**Q.** With `CCCC(C)C(=O)N1c2ccccc2-c2ccccc2C1c1cccs1` (configuration not stated) as the molecule, how does the inhibition [3] read?
**A.** 59%

**Q.** And the IC50 [2]?
**A.** < 2 µM

**Q.** Which results are given for `O=c1c2ccccc2c2ccccc2n1CCn1cccc1`?
**A.** inhibition [4]: 57%; EC50 (HaCaT [5]): 2.3 µM; inhibition [6]: 57%

**Q.** For `Clc1ccccc1C(c1ccccc1)(c1ccccc1)n1ccnc1` [CLOTRIMAZOLE], which CC50 [7] is on record?
**A.** 40 µM

**Q.** What about the Activity (Mus musculus) of the same molecule?
**A.** 20%

**Q.** What about the EC50 (HaCaT [5]) of the same molecule?
**A.** 15 µM

**Q.** And the CC50 [8]?
**A.** 40 µM

**Q.** And the IC50 [2]?
**A.** 6 µM

**Q.** For `O=C(O)C(=O)C1c2ccccc2-c2ccccc2N1C(=O)c1ccco1` (configuration not stated), which inhibition [3] is on record?
**A.** 41%

**Q.** Which inhibition [3] does the source give for `COc1cccc(C(=O)C2c3ccccc3-c3ccccc3N2C(=O)c2ccco2)c1` (configuration not stated) here?
**A.** 30%

**Q.** Which EC50 (PBMC [9]) does the source give for `Cc1ccc(S(=O)(=O)N2CC(=O)c3ccccc3-c3ccccc32)cc1` here?
**A.** 2.5 µM

**Q.** And the Activity [10]?
**A.** Non-toxic

**Q.** And the Activity (HaCaT [11])?
**A.** Non-toxic

**Q.** What about the IC50 [1] of the same molecule?
**A.** 2.1 µM

**Q.** And the Activity (Mus musculus)?
**A.** 20%

**Q.** And the EC50 (HaCaT [5])?
**A.** 8.4 µM

**Q.** What about the Activity (HaCaT [12]) of the same molecule?
**A.** Non-toxic

**Q.** And the Activity (PBMC [13])?
**A.** inactive

**Q.** And the IC50 [2]?
**A.** 5.8 µM

**Q.** What does the source list for `Clc1ccccc1C(c1ccccc1)(c1ccccc1)n1cccn1`?
**A.** EC50 (PBMC [9]): 0.025 µM; EC50 (HaCaT [5]): 40 µM; Activity (PBMC [13]): inactive; IC50 [2]: 5 µM

**Q.** For `O=C(CCC1CCCC1)C1c2ccccc2-c2ccccc2N1C(=O)c1ccco1` (configuration not stated), which inhibition [3] is on record?
**A.** 11%

**Q.** Which results are given for `O=C1CN(S(=O)(=O)c2cccs2)c2ccccc2-c2ccccc21`?
**A.** IC50 [1]: 2.4 µM; IC50 [2]: 13 µM

**Q.** Which inhibition [3] does the source give for `O=C(CCc1ccccc1)C1c2ccccc2-c2ccccc2N1C(=O)c1ccco1` (configuration not stated) here?
**A.** 15%

**Q.** For `O=C(c1ccc2c(c1)OCO2)C1c2ccccc2-c2ccccc2N1C(=O)c1ccco1` (configuration not stated), which inhibition [3] is on record?
**A.** 8%

**Q.** With `O=c1[nH]c2ccccc2c2ccccc12` as the molecule, how does the inhibition [4] read?
**A.** 12%

**Q.** For `CC(=O)N1c2ccccc2-c2ccccc2C1c1c[nH]c2ccccc12` (configuration not stated), which IC50 [2] is on record?
**A.** 5 µM

**Q.** With `O=C(c1ccc[nH]1)C1c2ccccc2-c2ccccc2N1C(=O)c1ccco1` (configuration not stated) as the molecule, how does the inhibition [3] read?
**A.** 15%

**Q.** For `O=C1CN(S(=O)(=O)c2ccc([N+](=O)[O-])cc2)c2ccccc2-c2ccccc21`, which IC50 [2] is on record?
**A.** > 10 µM

**Q.** For `O=C1CN(S(=O)(=O)c2cccc(Cl)c2)c2ccccc2-c2ccccc21`, which IC50 [2] is on record?
**A.** 3.6 µM

**Q.** Which inhibition [3] does the source give for `COc1ccc(C(=O)C2c3ccccc3-c3ccccc3N2C(=O)c2ccco2)cc1` (configuration not stated) here?
**A.** 13%

**Q.** For `O=C1CN(C(=O)c2cccc(Cl)c2)c2ccccc2-c2ccccc21`, which IC50 [1] is on record?
**A.** 1.3 µM

**Q.** And the IC50 [2]?
**A.** 3.4 µM

**Q.** For `O=C(c1cc(F)ccc1F)N1c2ccccc2-c2ccccc2C1c1cccs1` (configuration not stated), which inhibition [3] is on record?
**A.** 27%

**Q.** With `O=c1ccc2c(OCCCCOc3ccccc3)c3ccoc3cc2o1` as the molecule, how does the EC50 (PBMC [14]) read?
**A.** 0.5 µM

**Q.** What about the EC50 (PBMC [15]) of the same molecule?
**A.** 1.2 µM

**Q.** What about the IC50 [1] of the same molecule?
**A.** 10 µM

**Q.** What about the EC50 (PBMC [16]) of the same molecule?
**A.** 0.43 µM

**Q.** And the EC50 (PBMC [13])?
**A.** 25 µM

**Q.** What about the EC50 (PBMC [17]) of the same molecule?
**A.** 0.4 µM
